Structures are written as SMILES. pEC50, pIC50: −log10 of the molar value.

Experimental findings from ChEMBL document CHEMBL1129589, “Anti-inflammatory 17beta-thioalkyl-16alpha,17alpha-ketal and -acetal androstanes: a new class of airway selective steroids for the treatment of asthma” (J Med Chem, 1996) are described below.

The subject of experiment [1] is Rattus norvegicus. As to the kind of experiment: In vivo inhibition of Rat lung edema following i.t. administration. The following applies: inhaled or nasal. The experiment is classed as functional.
In experiment [2] the test system is Rattus norvegicus. As to the kind of experiment: Selectivity ratio of Topical vs Systemic routes of administration. Type of experiment: functional. The gist of the method: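 Male Sprague-Dawley rats (about 350 g, six per group) received the steroid intratracheally under halothane. It was suspended in 1% carboxymethyl cellulose/0.2% Tween 80 and given at 0 h with saline and at 24 h with Sephadex G200 (final 5 mg/mL). At 48 h, lungs and thymus were weighed. The ratio compares doses giving 30% reduction of lung edema and of thymus weight in the same animals.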

Experiment [3] concerns Rattus norvegicus. As to the kind of experiment: In vivo suppression of thymus weight by 30% following i.t. administration. The experiment is classed as functional. The following applies: inhaled or nasal. In outline: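 Male Sprague-Dawley rats (~350 g, six per group) dosed intratracheally under halothane anesthesia at 0 and 24 h. Vehicle: 1% carboxymethyl cellulose/0.2% Tween 80 suspension, sonicated. First dose given with saline, second with Sephadex G200 (final 5 mg/mL). Rats killed at 48 h; lungs and thymus weighed. Doses reducing Sephadex-induced edema and thymus weight by 30% calculated.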

For experiment [4], the target named is T1, Glucocorticoid receptor (Rattus norvegicus, UniProt P06536).
T1 sequence (P06536 whole entry): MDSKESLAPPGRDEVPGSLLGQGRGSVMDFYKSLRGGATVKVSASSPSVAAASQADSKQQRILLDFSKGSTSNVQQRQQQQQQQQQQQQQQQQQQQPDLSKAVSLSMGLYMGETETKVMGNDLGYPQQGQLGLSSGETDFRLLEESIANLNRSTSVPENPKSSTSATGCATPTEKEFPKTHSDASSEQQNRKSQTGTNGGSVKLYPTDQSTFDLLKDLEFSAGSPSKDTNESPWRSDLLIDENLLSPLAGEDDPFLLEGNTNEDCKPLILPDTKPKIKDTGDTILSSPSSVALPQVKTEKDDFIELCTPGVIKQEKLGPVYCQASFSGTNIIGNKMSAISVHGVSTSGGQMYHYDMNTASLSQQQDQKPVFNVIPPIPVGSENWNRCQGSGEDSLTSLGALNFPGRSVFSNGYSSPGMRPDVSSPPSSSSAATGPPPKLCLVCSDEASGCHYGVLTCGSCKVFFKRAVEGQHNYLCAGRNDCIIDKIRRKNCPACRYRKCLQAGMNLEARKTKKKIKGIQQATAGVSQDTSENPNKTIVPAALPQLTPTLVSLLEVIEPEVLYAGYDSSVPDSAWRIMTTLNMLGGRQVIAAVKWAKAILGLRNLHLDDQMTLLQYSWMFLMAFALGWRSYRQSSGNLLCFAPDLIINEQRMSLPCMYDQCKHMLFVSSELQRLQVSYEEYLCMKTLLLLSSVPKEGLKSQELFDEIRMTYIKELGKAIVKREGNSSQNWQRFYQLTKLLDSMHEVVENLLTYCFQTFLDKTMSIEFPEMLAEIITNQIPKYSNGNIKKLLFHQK
Briefly: Steroid binding against the rat thymus glucocorticoid receptor.

Experiment [5] deals with H35. As to the kind of experiment: Induction of tyrosine aminotransferase activity in cultured rat liver H4IIE cells. The experiment is classed as functional. Particulars: read-out: ED50 (the source's name). The gist of the method: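 Confluent H4IIE rat hepatoma cells (4-day culture) incubated overnight with steroid at 0-100 nM, in triplicate wells. Lysate equilibrated at 37 °C with α-ketoglutarate and pyridoxal phosphate in phosphate buffer, pH 7.3.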

In experiment [6] the test system is Rattus norvegicus. Briefly: Selectivity ratio of Topical vs Systemic routes of administration. Type of experiment: functional. The gist of the method: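 Male Sprague-Dawley rats (about 350 g, six per group) were dosed intratracheally under halothane at 0 and 24 h, as a sonicated suspension in 1% carboxymethyl cellulose/0.2% Tween 80. The first dose was given with saline, the second with Sephadex G200 (final 5 mg/mL). Lungs and thymus were weighed at 48 h. The ratio compares doses reducing edema and thymus weight by 30%, both measured in the same animals.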

As to `CCC[C@@H]1O[C@@H]2CC3C4CCC5=CC(=O)C=C[C@]5(C)[C@@]4(F)[C@@H](O)C[C@]3(C)[C@]2(SCC)O1` (stereo partly drawn), the values for the ED50 in experiment [1] and in experiment [3] were > 3 mg/kg and 7 mg/kg, respectively. The Selectivity in experiment [2] is recorded as >0.43. The negative logarithm of the IC50 (pIC50) – broadly, the negative decadic logarithm of the IC50, by convention in mol/L – in experiment [4] was 8.48. For the same compound, the pEC50 in experiment [5] was 8.82.
The like results for `CCC[C@@H]1O[C@@H]2CC3C4C[C@H](F)C5=CC(=O)C=C[C@]5(C)[C@@]4(F)[C@@H](O)C[C@]3(C)[C@]2(SCF)O1` (stereo partly drawn) were, in that order, 0.3 mg/kg, 4.6 mg/kg, 0.065, 8.66 and 9.52.
Taken in the same sequence, the figures for `CS[C@@]12OC(C)(C)O[C@@H]1CC1C3C[C@H](F)C4=CC(=O)C=C[C@]4(C)[C@@]3(F)[C@@H](O)C[C@@]12C` (stereo partly drawn) were 1.3 mg/kg, 3.2 mg/kg, 0.4, 8.66 and 9.70.
For the compound `CCC[C@@H]1O[C@@H]2CC3C4CCC5=CC(=O)C=C[C@]5(C)[C@@]4(F)[C@@H](O)C[C@]3(C)[C@]2(Sc2ccccn2)O1` (stereo partly drawn), the 50% effective dose (ED50) in experiment [1] and in experiment [3] was > 3 mg/kg throughout. In addition, the pIC50 in experiment [4] was 7.92. Also, in experiment [5], the pEC50 is < 7.00.
Take `CCC[C@@H]1O[C@@H]2CC3C4CCC5=CC(=O)C=C[C@]5(C)[C@@]4(F)[C@@H](O)C[C@]3(C)[C@]2(SC(C)C)O1` (stereo partly drawn): the ED50 in experiment [1] and in experiment [3] was > 3 mg/kg throughout. Also, in experiment [4], the pIC50 was 8.26. Besides, the pEC50 in experiment [5] was 8.15.
Turning to `CCS[C@]1(SC)CC[C@H]2[C@@H]3CCC4=CC(=O)C=C[C@]4(C)[C@@]3(F)[C@@H](O)C[C@@]21C`, the figures for the ED50 in experiment [1] and in experiment [3] were 2.1 mg/kg and 1.1 mg/kg, respectively. The Selectivity in experiment [2] is given as 1.91. In addition, in experiment [4], the pIC50 was 8.64. In addition, the pEC50 in experiment [5] is 8.70.
The like results for `CC1(C)O[C@@H]2C[C@H]3[C@@H]4C[C@H](F)C5=CC(=O)C=C[C@]5(C)[C@@]4(F)[C@@H](O)C[C@]3(C)[C@]2(SCF)O1` were, in that order, 0.07 mg/kg, 1.9 mg/kg, 0.037, 8.37 and 9.00.
As for `CC=C[C@@H]1O[C@@H]2C[C@H]3[C@@H]4CCC5=CC(=O)C=C[C@]5(C)[C@@]4(F)[C@@H](O)C[C@]3(C)[C@]2(SC)O1`, the ED50 (as a rule, the dose that gives a 50% effect, or the effect in half of the subjects) in experiment [1] is > 3 mg/kg; in experiment [3], 1.1 mg/kg. Also, the Selectivity in experiment [2] was >2.73. The compound also had a pIC50 in experiment [4] of 8.74. In experiment [5], the pEC50 is 8.96.
With `CC1(C)O[C@@H]2C[C@H]3[C@@H]4CCC5=CC(=O)C=C[C@]5(C)[C@@]4(F)[C@@H](O)C[C@]3(C)[C@]2(S(C)(=O)=O)O1`, the ED50 in experiment [1] worked out at 2.2 mg/kg; in experiment [3] it was 1.4 mg/kg. Besides, the Selectivity in experiment [2] is given as 1.57. The same compound gave a pIC50 in experiment [4] of 8.28. Also, the pEC50 in experiment [5] is 7.89.
`CCC[C@@H]1O[C@@H]2CC3C4C[C@H](F)C5=CC(=O)C=C[C@]5(C)[C@@]4(F)[C@@H](O)C[C@]3(C)[C@]2(SC)O1` (stereo partly drawn): the median effective dose (ED50) in experiment [1] amounted to 0.11 mg/kg; in experiment [3] it was 0.54 mg/kg. Moreover, the Selectivity in experiment [2] was 0.2. The compound further had a pIC50 in experiment [4] of 8.62. The pEC50 in experiment [5] is 9.40.
As for `CCC[C@@H]1O[C@@H]2CC3C4CCC5=CC(=O)C=C[C@]5(C)[C@@]4(F)[C@@H](O)C[C@]3(C)[C@]2(SC)O1` (stereo partly drawn), the ED50 in experiment [1] was > 1 mg/kg; in experiment [3], 1.8 mg/kg. Also, the Selectivity in experiment [2] is reported as >0.56. In experiment [4], this compound gave a pIC50 of 8.77. In addition, the pEC50 in experiment [5] was 8.77.
As for `CCC[C@@H]1O[C@@H]2CC3C4CCC5=CC(=O)C=C[C@]5(C)[C@@]4(F)[C@@H](O)C[C@]3(C)[C@]2(SCF)O1` (stereo partly drawn), the ED50 in experiment [1] is > 3 mg/kg; in experiment [3] it was 4 mg/kg. For the same compound, the Selectivity in experiment [2] is >0.75. The pIC50 in experiment [4] is 8.48. The pEC50 in experiment [5] is 8.92.
Turning to `CCC[C@@H]1O[C@@H]2CC3C4C[C@H](F)C5=CC(=O)CC[C@]5(C)[C@@]4(F)[C@@H](O)C[C@]3(C)[C@]2(SC)O1` (stereo partly drawn), the ED50 in experiment [1] amounted to 0.06 mg/kg; in experiment [3], 1 mg/kg. In experiment [2], the Selectivity was found to be 0.06. Besides, the pIC50 in experiment [4] is 8.66. The pEC50 in experiment [5] is 9.52.
Consider `CCC[C@@H]1O[C@@H]2CC3C4CCC5=CC(=O)CC[C@]5(C)[C@@]4(F)[C@@H](O)C[C@]3(C)[C@]2(SC)O1` (stereo partly drawn), for which the ED50 was 3.6 mg/kg in experiment [1] and 5.2 mg/kg in experiment [3]. Also, the pEC50 in experiment [5] was 9.15.
In the case of `CS[C@@]12OC(C)(C)O[C@@H]1CC1C3CCC4=CC(=O)C=C[C@]4(C)[C@@]3(F)[C@@H](O)C[C@@]12C` (stereo partly drawn), the ED50 in experiment [1] is 0.3 mg/kg; in experiment [3], 0.9 mg/kg. For the same compound, the Selectivity in experiment [2] came to 0.33. Also, in experiment [4], the negative logarithm of the IC50 (pIC50) was 8.80. In experiment [5], the pEC50 is 9.70.
With `CC1(C)O[C@@H]2CC3C4CCC5=CC(=O)C=C[C@]5(C)[C@@]4(F)[C@@H](O)C[C@]3(C)[C@]2(Sc2ccccn2)O1` (stereo partly drawn), the ED50 in experiment [1] and in experiment [3] was > 3 mg/kg in each case. This compound showed a pIC50 in experiment [4] of 7.66. Also, the pEC50 in experiment [5] is 7.30.
`CCC[C@@H]1O[C@@H]2CC3C4CCC5=CC(=O)C=C[C@]5(C)[C@@]4(F)[C@@H](O)C[C@]3(C)[C@]2([S+](C)[O-])O1` (stereo partly drawn): the values for the ED50 in experiment [1] and in experiment [3] were > 3 mg/kg and 3 mg/kg, respectively. The compound also had a pIC50 in experiment [4] of 8.49. Moreover, the Selectivity in experiment [6] was >1. Also, the pEC50 in experiment [5] is 7.64.
Take `CCC(=O)O[C@]1(C(=O)SCF)C(C)C[C@H]2[C@@H]3C[C@H](F)C4=CC(=O)C=C[C@]4(C)[C@@]3(F)[C@@H](O)C[C@@]21C` (single isomer, unassigned) [FLUTICASONE PROPIONATE]: the ED50 in experiment [1] came out at 0.05 mg/kg; in experiment [3] it was 0.47 mg/kg. Further, in experiment [5], the pEC50 is 10.00.
As for `CCCC1O[C@@H]2C[C@H]3[C@@H]4CCC5=CC(=O)C=C[C@]5(C)[C@H]4[C@@H](O)C[C@]3(C)[C@]2(C(=O)CO)O1` (stereo partly drawn) [BUDESONIDE], the values for the ED50 in experiment [1] and in experiment [3] were 0.39 mg/kg and 0.96 mg/kg, respectively. In experiment [2], the Selectivity was determined as 0.4. In experiment [4], this compound gave a pIC50 of 8.54. Further, the pEC50 in experiment [5] is 9.70.
